pIC50: −log10 of the molar value.
Tests used:
Rattus norvegicus [1] = organism: Rattus norvegicus; experiment: Compound was tested in vitro for [Ca2+] antagonistic activity in K+-depolarized isolated rat aorta; format: functional
Method in brief: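 Thoracic aorta rings (2–3 mm) from male Sprague–Dawley rats (350–550 g), isometric tension in Krebs–Henseleit pH 7.4, 37 °C, 95% O2/5% CO2, 2 g resting tension. After a priming 30 mM K+ contraction and washout, second 30 mM K+ contraction; compound added cumulatively in half-log steps. IC50 = concentration relaxing contraction to 50%; mean ± SE, 2–8 experiments.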

Oryctolagus cuniculus [2] = organism: Oryctolagus cuniculus; experiment: in vitro inhibitory activity on soybean lipoxygenase-induced lipid peroxidations of rabbit low-density lipoprotein (LDL) at 0.5 uM dosage; format: functional
Method in brief: (§1)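 Rabbit LDL (Havel method) with compound, oxidised by soybean lipoxygenase type-1S (40 μg/mL final) for 24 h at 37 °C in CO2 incubator. LDL fraction separated by gel-permeation chromatography; fluorescence read at ex 360/em 430 nm. Expressed as percent of control.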

Oryctolagus cuniculus [3] = organism: Oryctolagus cuniculus; experiment: in vitro inhibitory activity on soybean lipoxygenase-induced lipid peroxidations of rabbit low-density lipoprotein (LDL) at 5 uM dosage.; format: functional, organism-based; method in brief: as §1
Rattus norvegicus [4] = organism: Rattus norvegicus; experiment: Compound was tested for [Ca2+] overload inhibitory activity in the veratridine-induced [Ca2+] overload model of rat cardiac myocytes.; format: functional, organism-based
Method in brief: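 Ventricular myocytes isolated from male Sprague–Dawley rats (300–500 g) by enzyme perfusion; rod-shaped cells exposed to compound 30 min, then 50 μg/mL veratridine added. Survival judged by cell shape 5 min later. Value is molar concentration inhibiting cell death by >80%; 2–8 experiments, >50 rod-shaped myocytes each.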

Canis familiaris = experiment: Effect on coronary blood flow (CBF) by intravenous administration of compound in anesthetized dogs.; format: functional, Canis lupus familiaris; set-up: concentration or dose not given beside the values
Method in brief: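 Male beagles (9–14 kg) under pentobarbital (35 mg/kg iv, then 3–5 mg/kg/h infusion), artificially ventilated, left thoracotomy. Compound given iv via cephalic vein at […]. Coronary blood flow change expressed as maximal percent change from pre-dose value; mean ± SE from 5–6 dogs or a single experiment.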

Oryctolagus cuniculus [5] = organism: Oryctolagus cuniculus; experiment: In vitro inhibitory activity on soybean lipoxygenase-induced lipid peroxidations of rabbit low-density lipoprotein (LDL) at 5 uM dosage.; format: functional, organism-based; method in brief: as §1
Oryctolagus cuniculus [6] = organism: Oryctolagus cuniculus; experiment: In vitro inhibitory activity on soybean lipoxygenase-induced lipid peroxidations of rabbit low-density lipoprotein (LDL) at 0.5 uM dosage; format: functional; method in brief: as §1

In the case of `Cc1cc(C2SCC(=O)N2CCCN(C)CCOc2ccc3c(c2)OCO3)cc(C(C)(C)C)c1O` (stereo not drawn), the pIC50 (Rattus norvegicus [1]; Rattus norvegicus, Aorta) was 6.55.

Work on `CN(CCOc1ccc2c(c1)OCO2)CCN1C(=O)CSC1c1cc(C(C)(C)C)c(O)c(C(C)(C)C)c1` (stereo not drawn) yielded a pIC50 (Rattus norvegicus [1]; Rattus norvegicus, Aorta) of 6.44.

With `CN(CCCN1C(=O)CSC1c1cc(C(C)(C)C)c(O)c(C(C)(C)C)c1)CCOc1ccc2c(c1)OCO2` (single isomer, unassigned; (-)) [listing 1 of 2 here] the LDL oxidation (Oryctolagus cuniculus [2]) was 16.4% and the LDL oxidation (Oryctolagus cuniculus [3]) was 3.9%.

In the case of `CN(CCCCCN1C(=O)CSC1c1cc(C(C)(C)C)c(O)c(C(C)(C)C)c1)CCOc1ccc2c(c1)OCO2` (stereo not drawn), the pIC50 (Rattus norvegicus [1]; Rattus norvegicus, Aorta) was 6.55 and the LDL oxidation (Oryctolagus cuniculus [3]) was 5.9%.

Compound `CN(CCCCOc1ccc2c(c1)OCO2)CCCN1C(=O)CSC1c1cc(C(C)(C)C)c(O)c(C(C)(C)C)c1` (stereo not drawn) has a pIC50 (Rattus norvegicus [1]; Rattus norvegicus, Aorta) of 6.70 and a pIC50 (Rattus norvegicus [4]; Rattus norvegicus) of 6.49.

Work on `CN(CCCN1C(=O)CSC1c1ccc(O)c(C(C)(C)C)c1)CCOc1ccc2c(c1)OCO2` (stereo not drawn) yielded a pIC50 (Rattus norvegicus [1]; Rattus norvegicus, Aorta) of 6.25.

In the case of `CN(CCCN1C(=O)C[S+]([O-])C1c1cc(C(C)(C)C)c(O)c(C(C)(C)C)c1)CCOc1ccc2c(c1)OCO2` (stereo not drawn), the pIC50 (Rattus norvegicus [1]; Rattus norvegicus, Aorta) was 6.10.

With `CN(CCCN1C(=O)CSC1c1cc(Cl)c(O)c(Cl)c1)CCOc1ccc2c(c1)OCO2` (stereo not drawn) the pIC50 (Rattus norvegicus [1]; Rattus norvegicus, Aorta) was less than 5.00.

`CN(CCCN1C(=O)CSC1c1cc(C(C)(C)C)c(O)c(C(C)(C)C)c1)CCOc1ccc2c(c1)OCO2` (single isomer, unassigned; (-)) [listing 2 of 2 here] gave a pIC50 (Rattus norvegicus [1]) of 7.48, a CBF increasing activity (Canis familiaris) of 117% and a pIC50 (Rattus norvegicus [4]) of 6.49.

In the case of `CCc1cc(C2SCC(=O)N2CCCN(C)CCOc2ccc3c(c2)OCO3)cc(CC)c1O` (stereo not drawn), the pIC50 (Rattus norvegicus [1]; Rattus norvegicus, Aorta) was 6.49.

`CC(C)N(CCCN1C(=O)CSC1c1cc(C(C)(C)C)c(O)c(C(C)(C)C)c1)CCOc1ccc2c(c1)OCO2` (stereo not drawn) gave a pIC50 (Rattus norvegicus [1]; Rattus norvegicus, Aorta) of 6.35 and a pIC50 (Rattus norvegicus [4]; Rattus norvegicus) of 6.00.

`CN(CCCCN1C(=O)CSC1c1cc(C(C)(C)C)c(O)c(C(C)(C)C)c1)CCOc1ccc2c(c1)OCO2` (stereo not drawn) gave a pIC50 (Rattus norvegicus [1]; Rattus norvegicus, Aorta) of 6.68 and a pIC50 (Rattus norvegicus [4]; Rattus norvegicus) of 6.00.

With `CN(CCCN1C(=S)CSC1c1cc(C(C)(C)C)c(O)c(C(C)(C)C)c1)CCOc1ccc2c(c1)OCO2` (stereo not drawn) the LDL oxidation (Oryctolagus cuniculus [2]) was 22.8%, the pIC50 (Rattus norvegicus [1]; Rattus norvegicus, Aorta) was 6.80 and the LDL oxidation (Oryctolagus cuniculus [3]) was 11.3%.

In the case of `CC(C)(C)c1cc(C2SCC(=O)N2CCCN(CCO)CCOc2ccc3c(c2)OCO3)cc(C(C)(C)C)c1O` (stereo not drawn), the pIC50 (Rattus norvegicus [1]; Rattus norvegicus, Aorta) was 6.49.

`CN(CCCN1C(=O)CSC1c1cc(C(C)(C)C)c(O)c(C(C)(C)C)c1)CCOc1ccc2c(c1)OCO2` (stereo in doubt; 1) [listing 1 of 2 here] gave an LDL oxidation (Oryctolagus cuniculus [5]) of 3% and an LDL oxidation (Oryctolagus cuniculus [6]) of 12.9%.

`CN(CCCN1C(=O)CSC1c1ccc(O)cc1)CCOc1ccc2c(c1)OCO2` (stereo not drawn) showed a pIC50 (Rattus norvegicus [1]; Rattus norvegicus, Aorta) of 5.59.

In the case of `CN(CCCN1C(=O)CSC1c1cc(C(C)(C)C)c(O)c(C(C)(C)C)c1)CCOc1ccc2c(c1)OCO2` (single isomer, unassigned; (+)) [listing 1 of 2 here], the LDL oxidation (Oryctolagus cuniculus [2]) was 13.5% and the LDL oxidation (Oryctolagus cuniculus [3]) was 5.9%.

In the case of `COc1ccc([C@@H]2Sc3ccccc3N(CCN(C)C)C(=O)[C@@H]2OC(C)=O)cc1` [DILTIAZEM], the LDL oxidation (Oryctolagus cuniculus [2]) was 109%, the pIC50 (Rattus norvegicus [1]; Rattus norvegicus, Aorta) was 7.00 and the CBF increasing activity (Canis familiaris) was 86%. For the same compound, the pIC50 (Rattus norvegicus [4]; Rattus norvegicus) was less than 5.00 and the LDL oxidation (Oryctolagus cuniculus [3]) was 111%.

In the case of `Cc1cc(C(C)(C)C)c(O)c(C(C)(C)C)c1` [BUTYLATED HYDROXYTOLUENE], the pIC50 (Rattus norvegicus [1]; Rattus norvegicus, Aorta) was 4.71 and the pIC50 (Rattus norvegicus [4]; Rattus norvegicus) was 6.05.

`CC(C)c1cc(C2SCC(=O)N2CCCN(C)CCOc2ccc3c(c2)OCO3)cc(C(C)C)c1O` (stereo not drawn) was tested, and the pIC50 (Rattus norvegicus [1]; Rattus norvegicus, Aorta) was 6.85 and the pIC50 (Rattus norvegicus [4]; Rattus norvegicus) was 6.49.

For `Cc1cc(C2SCC(=O)N2CCCN(C)CCOc2ccc3c(c2)OCO3)c(C)c(C)c1O` (stereo not drawn), the pIC50 (Rattus norvegicus [1]; Rattus norvegicus, Aorta) was 6.20.

`CN(CCCOc1ccc2c(c1)OCO2)CCCN1C(=O)CSC1c1cc(C(C)(C)C)c(O)c(C(C)(C)C)c1` (stereo not drawn) was tested, and the LDL oxidation (Oryctolagus cuniculus [2]) was 16.4%, the pIC50 (Rattus norvegicus [1]; Rattus norvegicus, Aorta) was 7.11 and the CBF increasing activity (Canis familiaris) was 23%. It also gave a pIC50 (Rattus norvegicus [4]; Rattus norvegicus) of 6.49 and an LDL oxidation (Oryctolagus cuniculus [3]) of 3.9%.

Work on `Cc1cc(C2SCC(=O)N2CCCN(C)CCOc2ccc3c(c2)OCO3)cc(C)c1O` (stereo not drawn) yielded a pIC50 (Rattus norvegicus [1]; Rattus norvegicus, Aorta) of 5.64.

`CN(CCCN1C(=O)CSC1c1cc(C(C)(C)C)c(O)c(C(C)(C)C)c1)CCOc1ccc2c(c1)OCO2` (single isomer, unassigned; (+)) [listing 2 of 2 here] gave a pIC50 (Rattus norvegicus [1]) of 6.47, a CBF increasing activity (Canis familiaris) of 16% and a pIC50 (Rattus norvegicus [4]) of 6.49.

In the case of `Cc1c(C)c2c(c(C)c1O)CC[C@@](C)(CCC[C@H](C)CCC[C@H](C)CCCC(C)C)O2` [ALPHA-TOCOPHEROL], the pIC50 (Rattus norvegicus [1]; Rattus norvegicus, Aorta) was 4.22 and the pIC50 (Rattus norvegicus [4]; Rattus norvegicus) was 4.88.

`CN(CCCN1C(=O)CSC1c1cc(C(C)(C)C)c(O)c(C(C)(C)C)c1)CCOc1ccc2c(c1)OCO2` (stereo in doubt; 1) [listing 2 of 2 here] gave a pIC50 (Rattus norvegicus [1]) of 7.21 and a CBF increasing activity (Canis familiaris) of 96%.

`CC(C)(C)c1cc(C2SCC(=O)N2CCCNCCOc2ccc3c(c2)OCO3)cc(C(C)(C)C)c1O` (stereo not drawn) showed a pIC50 (Rattus norvegicus [1]; Rattus norvegicus, Aorta) of 6.80 and a pIC50 (Rattus norvegicus [4]; Rattus norvegicus) of 6.00.

Work on `COc1c(C(C)(C)C)cc(C2SCC(=O)N2CCCN(C)CCOc2ccc3c(c2)OCO3)cc1C(C)(C)C` (stereo not drawn) yielded an LDL oxidation (Oryctolagus cuniculus [2]) of 91.6%, a pIC50 (Rattus norvegicus [1]; Rattus norvegicus, Aorta) of 7.44 and a pIC50 (Rattus norvegicus [4]; Rattus norvegicus) of 6.00. The LDL oxidation (Oryctolagus cuniculus [3]) was 39.7%.

With `CCN(CCCN1C(=O)CSC1c1cc(C(C)(C)C)c(O)c(C(C)(C)C)c1)CCOc1ccc2c(c1)OCO2` (stereo not drawn) the LDL oxidation (Oryctolagus cuniculus [2]) was 16.8%, the pIC50 (Rattus norvegicus [1]; Rattus norvegicus, Aorta) was 7.20 and the CBF increasing activity (Canis familiaris) was 52%. For the same compound, the pIC50 (Rattus norvegicus [4]; Rattus norvegicus) was 6.49 and the LDL oxidation (Oryctolagus cuniculus [3]) was 6.4%.

In the case of `COc1cc(C2SCC(=O)N2CCCN(C)CCOc2ccc3c(c2)OCO3)cc(OC)c1O` (stereo not drawn), the pIC50 (Rattus norvegicus [1]; Rattus norvegicus, Aorta) was 5.39.
